In ChEMBL document CHEMBL2384952, “Synthesis, antifungal and cytotoxic activities of 2-aryl-3-((piperidin-1-yl)ethyl)thiazolidinones” (Eur J Med Chem, 2013):
In brackets after ≈: the same amount, converted by molar mass.

Key:
Candida albicans = test: Antifungal activity against Candida albicans after 48 hrs by CLSI M27A3 broth microdilution method; type: functional
Method in brief: (§1)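 Yeasts were kept on Sabouraud dextrose agar and subcultured at 35 °C for at least 2 days. They were suspended in saline to McFarland 0.5 and diluted in RPMI. Ten successive dilutions were made from a 1.6 mg/mL DMSO stock per CLSI broth microdilution, then incubated at 37 °C for 48 h. Growth was read visually against a growth-control well, and MIC is the lowest concentration inhibiting growth.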

Vero [1] = test: Cytotoxicity against African green monkey Vero cells at 98 ug/mL by neutral red dye uptake assay relative to control; type: cell-based; conditions: chlorocebus sabaeus
Method in brief: (§2)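 Vero cells (over 99% viable by trypan blue exclusion) were exposed to serial compound dilutions in E-MEM, with fresh E-MEM as negative control, for 72 h at 37 °C, 5% CO2. Cells were then given 3.3 mg/L neutral red for 2 h, and the dye was extracted with 50% ethanol/1% acetic acid. A540 was read, and viability was calculated as treated/control absorbance × 100.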

Vero [2] = test: Cytotoxicity against African green monkey Vero cells at 49 ug/mL by neutral red dye uptake assay relative to control; type: cell-based; conditions: chlorocebus sabaeus; method in brief: as §2
Trichosporon asahii = test: Antifungal activity against Trichosporon asahii after 48 hrs by CLSI M27A3 broth microdilution method; type: functional; method in brief: as §1
Vero [3] = test: Cytotoxicity against African green monkey Vero cells at 12.3 ug/mL by neutral red dye uptake assay relative to control; type: cell-based; conditions: chlorocebus sabaeus; method in brief: as §2
Vero [4] = test: Cytotoxicity against African green monkey Vero cells at 394 ug/mL by neutral red dye uptake assay relative to control; type: cell-based; conditions: chlorocebus sabaeus; method in brief: as §2
Vero [5] = test: Cytotoxicity against African green monkey Vero cells at 197 ug/mL by neutral red dye uptake assay relative to control; type: cell-based; conditions: chlorocebus sabaeus; method in brief: as §2
Papiliotrema laurentii = test: Antifungal activity against Cryptococcus laurentii after 48 hrs by CLSI M27A3 broth microdilution method; type: functional; method in brief: as §1
Vero [6] = test: Cytotoxicity against African green monkey Vero cells at 787 ug/mL by neutral red dye uptake assay relative to control; type: cell-based; conditions: chlorocebus sabaeus; method in brief: as §2
Rhodotorula [7] = test: Antifungal activity against Rhodotorula species after 48 hrs by CLSI M27A3 broth microdilution method; type: functional; method in brief: as §1
Vero [8] = test: Cytotoxicity against African green monkey Vero cells at 1575 ug/mL by neutral red dye uptake assay relative to control; type: cell-based; conditions: chlorocebus sabaeus; method in brief: as §2
Vero [9] = test: Cytotoxicity against African green monkey Vero cells at 25 ug/mL by neutral red dye uptake assay relative to control; type: cell-based; conditions: chlorocebus sabaeus; method in brief: as §2
[10] = tested on: Meyerozyma guilliermondii; test: Antifungal activity against Candida guilliermondii after 48 hrs by CLSI M27A3 broth microdilution method; type: functional; method in brief: as §1
Geotrichum = test: Antifungal activity against Geotrichum species after 48 hrs by CLSI M27A3 broth microdilution method; type: functional; method in brief: as §1
Candida parapsilosis = test: Antifungal activity against Candida parapsilosis after 48 hrs by CLSI M27A3 broth microdilution method; type: functional; conditions: Lodderomyces parapsilosis; method in brief: as §1
Vero [11] = test: Cytotoxicity against African green monkey Vero cells at 3150 ug/mL by neutral red dye uptake assay relative to control; type: cell-based; conditions: chlorocebus sabaeus; method in brief: as §2
Rhodotorula [12] = test: Ratio of fluconazole MIC to compound MIC for Rhodotorula species; type: functional
Rhodotorula [13] = test: Ratio of fluconazole MFC to compound MFC for Rhodotorula species; type: functional

| Structure (SMILES) | MFC (Candida albicans) | MIC (Candida albicans) | Cell viability (Vero [1]) | Cell viability (Vero [2]) | MFC (Trichosporon asahii) | MIC (Trichosporon asahii) | Cell viability (Vero [3]) | Cell viability (Vero [4]) | Cell viability (Vero [5]) | MFC (Papiliotrema laurentii) | MIC (Papiliotrema laurentii) | Cell viability (Vero [6]) | MFC (Rhodotorula [7]) | MIC (Rhodotorula [7]) | Cell viability (Vero [8]) | Cell viability (Vero [9]) | MFC [10] | MIC [10] | MFC (Geotrichum) | MIC (Geotrichum) | also measured |
| --- | --- | --- | --- | --- | --- | --- | --- | --- | --- | --- | --- | --- | --- | --- | --- | --- | --- | --- | --- | --- | --- |
| O=C1CSC(c2ccccc2F)N1CCN1CCCCC1 (stereo unspecified) | 100 µg/mL (≈ 324 µM) | 100 µg/mL (≈ 324 µM) | 82% | 95% | > 400 µg/mL | > 400 µg/mL | 100% | 45% | 65% | 100 µg/mL (≈ 324 µM) | 100 µg/mL (≈ 324 µM) | 10% | 36 µg/mL (≈ 117 µM) | 36 µg/mL (≈ 117 µM) | 10% | 100% | 133 µg/mL (≈ 431 µM) | 133 µg/mL (≈ 431 µM) | > 400 µg/mL | > 400 µg/mL | MFC (Candida parapsilosis): 100 µg/mL (≈ 324 µM); MIC (Candida parapsilosis): 100 µg/mL (≈ 324 µM); Cell viability (Vero [11]): 10% |
| O=C1CSC(c2cccc([N+](=O)[O-])c2)N1CCN1CCCCC1 (stereo unspecified) | 50 µg/mL (≈ 149 µM) | 50 µg/mL (≈ 149 µM) | 94% | 100% | > 400 µg/mL | > 400 µg/mL | 100% | 60% | 75% | 100 µg/mL (≈ 298 µM) | 100 µg/mL (≈ 298 µM) | 15% | 16.5 µg/mL (≈ 49.2 µM) | 16.5 µg/mL (≈ 49.2 µM) | 7% | 100% | 100 µg/mL (≈ 298 µM) | 100 µg/mL (≈ 298 µM) | 100 µg/mL (≈ 298 µM) | 100 µg/mL (≈ 298 µM) | Ratio (Rhodotorula [12]): 1.6; Ratio (Rhodotorula [13]): 1.6; MFC (Candida parapsilosis): 100 µg/mL (≈ 298 µM); MIC (Candida parapsilosis): 100 µg/mL (≈ 298 µM); Cell viability (Vero [11]): 2% |
| O=C1CSC(c2cccc(F)c2)N1CCN1CCCCC1 (stereo unspecified) | 150 µg/mL (≈ 486 µM) | 150 µg/mL (≈ 486 µM) | 92% | 97% | > 400 µg/mL | > 400 µg/mL | 100% | 60% | 84% | 100 µg/mL (≈ 324 µM) | 100 µg/mL (≈ 324 µM) | 27% | 33.5 µg/mL (≈ 109 µM) | 33.5 µg/mL (≈ 109 µM) | 17% | 100% | 100 µg/mL (≈ 324 µM) | 100 µg/mL (≈ 324 µM) | > 400 µg/mL | > 400 µg/mL | MFC (Candida parapsilosis): 100 µg/mL (≈ 324 µM); MIC (Candida parapsilosis): 100 µg/mL (≈ 324 µM); Cell viability (Vero [11]): 13% |
| COc1ccccc1C1SCC(=O)N1CCN1CCCCC1 (stereo unspecified) | 100 µg/mL (≈ 312 µM) | 100 µg/mL (≈ 312 µM) | 100% | 100% | 50 µg/mL (≈ 156 µM) | 50 µg/mL (≈ 156 µM) | 100% | 67% | 72% | 100 µg/mL (≈ 312 µM) | 100 µg/mL (≈ 312 µM) | 30% | 16.5 µg/mL (≈ 51.5 µM) | 16.5 µg/mL (≈ 51.5 µM) | 17% | 100% | 100 µg/mL (≈ 312 µM) | 100 µg/mL (≈ 312 µM) | 41.5 µg/mL (≈ 130 µM) | 41.5 µg/mL (≈ 130 µM) | Ratio (Rhodotorula [12]): 1.6; Ratio (Rhodotorula [13]): 1.6; MFC (Candida parapsilosis): 100 µg/mL (≈ 312 µM); MIC (Candida parapsilosis): 100 µg/mL (≈ 312 µM); Cell viability (Vero [11]): 5% |
